Assays:
[1] = biological target: T1, A disintegrin and metalloproteinase with thrombospondin motifs 4 (Homo sapiens, UniProt O75173); assay: Inhibition of ADAMTS-4 assessed as substrate cleavage after 16 hrs by fluorescence assay
T1 sequence (O75173 whole entry): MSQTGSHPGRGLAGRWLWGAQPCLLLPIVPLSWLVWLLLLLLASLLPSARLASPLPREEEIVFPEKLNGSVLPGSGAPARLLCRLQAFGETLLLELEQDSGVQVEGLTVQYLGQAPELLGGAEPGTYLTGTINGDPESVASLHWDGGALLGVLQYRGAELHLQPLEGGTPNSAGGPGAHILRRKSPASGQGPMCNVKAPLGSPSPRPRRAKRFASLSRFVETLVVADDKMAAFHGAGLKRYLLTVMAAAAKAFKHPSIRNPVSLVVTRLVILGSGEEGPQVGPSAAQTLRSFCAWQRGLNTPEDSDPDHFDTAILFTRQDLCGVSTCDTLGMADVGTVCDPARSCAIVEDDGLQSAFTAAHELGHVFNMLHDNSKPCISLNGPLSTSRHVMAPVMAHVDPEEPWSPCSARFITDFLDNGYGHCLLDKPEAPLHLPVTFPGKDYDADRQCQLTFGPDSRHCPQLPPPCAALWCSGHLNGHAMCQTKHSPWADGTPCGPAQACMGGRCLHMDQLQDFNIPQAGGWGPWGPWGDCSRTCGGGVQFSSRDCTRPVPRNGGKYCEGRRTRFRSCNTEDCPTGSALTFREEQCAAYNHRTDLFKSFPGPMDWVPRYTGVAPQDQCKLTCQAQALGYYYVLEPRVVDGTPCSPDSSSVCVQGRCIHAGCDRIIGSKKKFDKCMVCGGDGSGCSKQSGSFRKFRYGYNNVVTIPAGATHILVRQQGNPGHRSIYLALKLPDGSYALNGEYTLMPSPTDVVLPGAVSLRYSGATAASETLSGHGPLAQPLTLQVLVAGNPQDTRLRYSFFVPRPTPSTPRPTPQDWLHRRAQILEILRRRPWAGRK
Summary of the method: (§1)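 Enzyme inhibition IC50s derived from at least six measurements, standard errors normally <5% within an assay; a standard compound run to keep assay-to-assay variability within twofold.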

[2] = biological target: T2, A disintegrin and metalloproteinase with thrombospondin motifs 5 (Homo sapiens, UniProt Q9UNA0); assay: Inhibition of ADAMTS-5 assessed as substrate cleavage after 16 hrs by fluorescence assay; summary of the method: as §1
T2 sequence (Q9UNA0 whole entry): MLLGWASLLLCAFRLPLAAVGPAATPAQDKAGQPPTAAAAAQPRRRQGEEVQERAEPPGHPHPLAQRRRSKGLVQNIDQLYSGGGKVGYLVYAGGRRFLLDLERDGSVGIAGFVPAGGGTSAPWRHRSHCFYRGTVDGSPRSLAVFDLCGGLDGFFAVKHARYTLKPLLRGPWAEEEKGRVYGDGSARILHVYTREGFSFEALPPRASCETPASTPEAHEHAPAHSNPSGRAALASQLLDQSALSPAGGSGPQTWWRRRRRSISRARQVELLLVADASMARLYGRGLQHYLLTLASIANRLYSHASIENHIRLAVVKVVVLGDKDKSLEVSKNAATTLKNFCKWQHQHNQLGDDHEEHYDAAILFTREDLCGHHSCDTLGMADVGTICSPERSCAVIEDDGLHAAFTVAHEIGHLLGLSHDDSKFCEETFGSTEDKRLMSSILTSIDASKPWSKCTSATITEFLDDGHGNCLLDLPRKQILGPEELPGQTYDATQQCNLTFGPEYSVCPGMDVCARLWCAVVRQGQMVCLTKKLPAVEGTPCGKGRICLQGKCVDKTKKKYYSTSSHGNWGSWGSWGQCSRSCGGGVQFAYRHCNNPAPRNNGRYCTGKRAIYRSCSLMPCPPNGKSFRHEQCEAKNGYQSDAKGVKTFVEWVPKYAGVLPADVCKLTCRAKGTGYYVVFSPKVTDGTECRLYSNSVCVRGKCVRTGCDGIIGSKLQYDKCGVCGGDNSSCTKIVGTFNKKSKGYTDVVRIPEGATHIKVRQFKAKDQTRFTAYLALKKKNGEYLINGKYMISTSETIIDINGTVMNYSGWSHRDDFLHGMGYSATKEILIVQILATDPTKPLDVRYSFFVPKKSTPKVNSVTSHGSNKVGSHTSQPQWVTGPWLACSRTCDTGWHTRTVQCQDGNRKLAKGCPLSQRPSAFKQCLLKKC

[3] = biological target: T3, Collagenase 3 (Homo sapiens, UniProt P45452); assay: Inhibition of recombinant human MMP-13 assessed as substrate cleavage after 20 hrs by fluorescence assay; summary of the method: as §1
[4] = biological target: Matrix metalloproteinase-14 (Homo sapiens, UniProt P50281); assay: Inhibition of recombinant human MMP-14 assessed as substrate cleavage after 20 hrs by fluorescence assay; summary of the method: as §1
[5] = biological target: T4, Interstitial collagenase (Homo sapiens, UniProt P03956); assay: Inhibition of recombinant human MMP-1 assessed as substrate cleavage after 20 hrs by fluorescence assay; summary of the method: as §1
T4 sequence (P03956 whole entry): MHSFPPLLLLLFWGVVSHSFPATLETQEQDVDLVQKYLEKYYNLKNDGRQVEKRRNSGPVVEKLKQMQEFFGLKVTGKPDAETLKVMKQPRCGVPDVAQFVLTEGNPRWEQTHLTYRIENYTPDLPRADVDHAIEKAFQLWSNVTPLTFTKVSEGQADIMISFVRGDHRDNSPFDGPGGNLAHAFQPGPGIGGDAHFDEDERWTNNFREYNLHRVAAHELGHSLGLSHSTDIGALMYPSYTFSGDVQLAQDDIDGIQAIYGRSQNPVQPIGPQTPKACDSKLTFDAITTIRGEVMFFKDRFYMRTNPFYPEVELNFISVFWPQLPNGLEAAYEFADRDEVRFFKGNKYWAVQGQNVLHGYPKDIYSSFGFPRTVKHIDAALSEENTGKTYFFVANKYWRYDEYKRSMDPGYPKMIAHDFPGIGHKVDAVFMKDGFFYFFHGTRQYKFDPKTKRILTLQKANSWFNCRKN

[6] = biological target: Cytochrome P450 3A4 (Homo sapiens, UniProt P08684); assay: Inhibition of CYP3A4; assay type: ADME
Sequence of Cytochrome P450 3A4 (P08684 whole entry, canonical isoform): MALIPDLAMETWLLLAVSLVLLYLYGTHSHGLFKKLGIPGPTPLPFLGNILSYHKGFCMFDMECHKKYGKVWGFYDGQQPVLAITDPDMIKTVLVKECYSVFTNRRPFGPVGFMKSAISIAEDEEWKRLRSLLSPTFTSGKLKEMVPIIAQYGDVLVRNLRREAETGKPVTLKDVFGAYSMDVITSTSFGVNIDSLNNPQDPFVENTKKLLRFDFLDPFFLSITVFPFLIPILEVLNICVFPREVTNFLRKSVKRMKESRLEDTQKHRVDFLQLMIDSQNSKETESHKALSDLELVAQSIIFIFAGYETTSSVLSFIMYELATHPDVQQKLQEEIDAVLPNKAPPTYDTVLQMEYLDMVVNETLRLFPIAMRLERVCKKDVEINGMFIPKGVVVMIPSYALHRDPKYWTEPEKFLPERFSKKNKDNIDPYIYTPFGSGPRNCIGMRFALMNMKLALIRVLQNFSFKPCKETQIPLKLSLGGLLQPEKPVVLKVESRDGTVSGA
Summary of the method: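 Inhibition of cytochrome P450 isoforms 1A2, 2C9, 2C19, 2D6 and 3A4, reported as pIC50.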

[7] = biological target: 72 kDa type IV collagenase (Homo sapiens, UniProt P08253); assay: Inhibition of recombinant human MMP-2 assessed as substrate cleavage after 20 hrs by fluorescence assay; summary of the method: as §1
Sequence of 72 kDa type IV collagenase (P08253 whole entry): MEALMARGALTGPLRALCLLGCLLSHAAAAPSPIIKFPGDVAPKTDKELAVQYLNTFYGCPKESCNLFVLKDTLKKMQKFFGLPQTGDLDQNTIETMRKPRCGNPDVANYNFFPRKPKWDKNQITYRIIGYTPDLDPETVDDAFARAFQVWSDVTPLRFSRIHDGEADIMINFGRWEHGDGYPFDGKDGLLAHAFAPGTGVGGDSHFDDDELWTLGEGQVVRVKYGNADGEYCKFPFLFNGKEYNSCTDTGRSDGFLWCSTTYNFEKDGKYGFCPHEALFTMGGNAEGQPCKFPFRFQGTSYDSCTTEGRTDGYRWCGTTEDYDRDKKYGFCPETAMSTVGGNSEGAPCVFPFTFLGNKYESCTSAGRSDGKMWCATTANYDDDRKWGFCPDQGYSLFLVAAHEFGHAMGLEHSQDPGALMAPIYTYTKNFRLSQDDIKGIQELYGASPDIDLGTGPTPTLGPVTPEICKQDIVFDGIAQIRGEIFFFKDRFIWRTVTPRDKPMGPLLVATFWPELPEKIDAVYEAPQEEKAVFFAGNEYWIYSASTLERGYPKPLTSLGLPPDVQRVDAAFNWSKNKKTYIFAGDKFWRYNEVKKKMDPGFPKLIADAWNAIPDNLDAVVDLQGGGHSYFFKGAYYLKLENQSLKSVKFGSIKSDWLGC

[8] = biological target: Matrix metalloproteinase-9 (Homo sapiens, UniProt P14780); assay: Inhibition of recombinant human MMP-9 assessed as substrate cleavage after 20 hrs by fluorescence assay; summary of the method: as §1
Sequence of Matrix metalloproteinase-9 (P14780 whole entry): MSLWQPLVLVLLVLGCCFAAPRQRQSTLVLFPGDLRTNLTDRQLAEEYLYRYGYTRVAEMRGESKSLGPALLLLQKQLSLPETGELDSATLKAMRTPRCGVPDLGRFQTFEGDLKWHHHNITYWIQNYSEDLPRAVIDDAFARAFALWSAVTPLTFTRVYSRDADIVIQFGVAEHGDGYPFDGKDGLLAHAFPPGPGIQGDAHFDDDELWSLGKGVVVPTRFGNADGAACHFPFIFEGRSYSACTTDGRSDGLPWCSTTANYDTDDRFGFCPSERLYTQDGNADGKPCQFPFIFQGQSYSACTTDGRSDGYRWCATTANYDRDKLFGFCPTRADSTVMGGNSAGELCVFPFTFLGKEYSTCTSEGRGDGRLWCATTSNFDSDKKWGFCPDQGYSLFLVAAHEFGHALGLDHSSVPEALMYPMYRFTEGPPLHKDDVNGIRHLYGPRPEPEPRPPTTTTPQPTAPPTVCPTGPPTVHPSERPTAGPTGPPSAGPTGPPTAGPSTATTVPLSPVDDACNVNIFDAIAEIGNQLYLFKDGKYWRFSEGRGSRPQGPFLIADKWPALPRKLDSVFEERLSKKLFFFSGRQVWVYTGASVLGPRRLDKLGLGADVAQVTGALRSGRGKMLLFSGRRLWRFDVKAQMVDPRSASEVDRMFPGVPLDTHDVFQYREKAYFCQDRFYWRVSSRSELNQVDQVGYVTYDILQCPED

[9] = Intrinsic clearance in human liver microsomes; assay type: ADME, Microsome
Summary of the method: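 Human liver microsome metabolism; intrinsic clearance expressed as μL/min/mg, reported as mean of eight separate experiments.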

[10] = Clearance in rat at 2 mg/kg, iv; assay type: ADME, organism-based; design: dose 2 mg/kg, route intravenous; details: in vivo
Summary of the method: (§2)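 Rat iv PK: 2 mg/kg iv, n = 2 animals; clearance, half-life and Vdss determined.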

[11] = Volume of distribution at steady state in rat at 2 mg/kg, iv; assay type: ADME, organism-based; design: dose 2 mg/kg, route intravenous; details: in vivo, read-out: Vdss; summary of the method: as §2
[12] = Half life in rat at 2 mg/kg, iv; assay type: ADME, organism-based; design: dose 2 mg/kg, route intravenous; details: in vivo; summary of the method: as §2
[13] = biological target: T3, Collagenase 3; assay: Inhibition of recombinant human MMP-13 assessed as substrate cleavage at 15 uM after 20 hrs by fluorescence assay

| SMILES | IC50 [1] [µM] | IC50 [2] [µM] | IC50 [3] [µM] | IC50 [4] [µM] | IC50 [5] [µM] | IC50 [6] [µM] | IC50 [7] [µM] | IC50 [8] [µM] | microsomal CLint [9] [µL/min/mg] | clearance [10] [mL/min/kg] | Vd [11] [L/kg] | half-life [12] [h] | inhibition [13] [%] |
| --- | --- | --- | --- | --- | --- | --- | --- | --- | --- | --- | --- | --- | --- |
| Cc1cc(CCC2CCN(S(=O)(=O)CC3(N(O)C=O)CCOCC3)CC2)c(C)cn1 | 0.018 | 3.4 | 46 | > 100 | > 10 |  | 61 | > 100 | 4.3 | 20 | 2 | 4 |  |
| Cc1noc(C)c1CCC1CCN(S(=O)(=O)CC2(N(O)C=O)CCOC(C)(C)C2)CC1 (stereo not drawn) | 0.0097 | 0.25 | > 10 | > 10 | > 10 | > 10 | > 10 | > 10 | 12 |  |  |  |  |
| O=CN(O)C1(CS(=O)(=O)N2CCN(c3ccc(F)cc3)CC2)CCC1 | 0.091 |  |  |  |  | 1.9 |  |  |  |  |  |  | 81 |
| Cc1cc(F)ccc1CCC1CCN(S(=O)(=O)CC2(N(O)C=O)CCOCC2)CC1 | 0.0045 | 0.069 | 0.94 | 3.1 | > 10 |  | 1.3 | 3.1 | < 2 | 15 | 2 |  |  |
| O=CN(O)C1(CS(=O)(=O)N2CCN(c3ccc(F)cc3)CC2)CCOCC1 | 0.021 |  |  |  |  | > 10 |  |  |  |  |  |  | 97 |

Further lines, results first:

| IC50 [1] [µM] | IC50 [2] [µM] | IC50 [3] [µM] | IC50 [4] [µM] | IC50 [5] [µM] | IC50 [6] [µM] | IC50 [7] [µM] | IC50 [8] [µM] | microsomal CLint [9] [µL/min/mg] | clearance [10] [mL/min/kg] | Vd [11] [L/kg] | half-life [12] [h] | inhibition [13] [%] | SMILES |
| --- | --- | --- | --- | --- | --- | --- | --- | --- | --- | --- | --- | --- | --- |
| 0.016 | 0.27 | > 10 | > 10 | > 10 | > 10 | > 10 | > 10 | 4.9 |  |  |  |  | Cc1noc(C)c1CCC1CCN(S(=O)(=O)CC2(N(O)C=O)CCS(=O)(=O)CC2)CC1 |
| 0.013 | 0.45 | > 10 | > 10 | > 10 |  | > 10 | > 10 | 8.5 | 18 | 2 | 6.3 |  | Cc1nsc(C)c1CCC1CCN(S(=O)(=O)CC2(N(O)C=O)CCOCC2)CC1 |
| 0.019 | 1.2 | > 10 | > 10 | > 10 | > 10 | > 10 | > 10 | < 2 |  |  |  |  | Cc1noc(C)c1CCC1CCN(S(=O)(=O)CC2(N(O)C=O)CCN(C)CC2)CC1 |
| 0.01 | 0.27 | > 10 | > 10 | > 10 | > 10 | > 10 | > 10 | 65 |  |  |  |  | Cc1noc(C)c1CCC1CCN(S(=O)(=O)CC2(N(O)C=O)CCN(C(=O)C3CCC3)CC2)CC1 |
| 0.02 | 0.41 | > 10 | > 10 | > 10 | > 10 | > 10 | > 10 | 13 |  |  |  |  | Cc1noc(C)c1CCC1CCN(S(=O)(=O)CC2(N(O)C=O)CCC(F)(F)CC2)CC1 |

Reference: ChEMBL document CHEMBL1781898, “Orally active achiral N-hydroxyformamide inhibitors of ADAM-TS4 (aggrecanase-1) and ADAM-TS5 (aggrecanase-2) for the treatment of osteoarthritis” (Bioorg Med Chem Lett, 2011)
